{"data": "Results pooled from the literature", "note": "Lines come from different studies, so protocols differ."}
{"Structure (SMILES)": "CCC[C@@](N)(CO)CCc1ccc(OCCCCCC(C)C)cc1", "test system": "mouse, plasma", "setting": "intraperitoneal, 10 mg/kg", "Cmax": "1460 nM"}
{"Structure (SMILES)": "N#Cc1c(Oc2cccc(OS(=O)(=O)CCCC(F)(F)F)c2)cccc1C(F)(F)F", "test system": "mouse, plasma", "setting": "oral, 5 mg/kg", "Cmax": "172 ng/mL"}
{"Structure (SMILES)": "Cc1cc(C)nc(Nc2ncc(C(=O)NCCc3c(C)[nH]c4ccccc34)cn2)c1", "test system": "C57BL/6 mouse, plasma", "setting": "intraperitoneal, 4.4 mg/kg", "Cmax": "191 ng/mL"}
{"Structure (SMILES)": "C[C@]12CC[C@H](O)CC1=CC[C@@H]1[C@@H]2CC[C@]2(C)C(n3cnc4ccccc43)=CC[C@@H]12.Cl", "test system": "mouse, plasma", "setting": "oral, 10 mg/kg", "Cmax": "10.5 ng/mL"}
{"Structure (SMILES)": "Cc1c(P(=S)(c2ccccc2)c2ccccc2)n2ccccc2[n+]1C/C=C/c1ccccc1.[Br-]", "test system": "mouse, plasma", "setting": "intraperitoneal, 10 mg/kg", "Cmax": "1500 nM"}
{"Structure (SMILES)": "CN[C@H](CC(C)C)C(=O)N[C@H]1C(=O)N[C@@H](CC(N)=O)C(=O)N[C@H]2C(=O)NC3C(=O)N[C@H](C(=O)N[C@H](C(=O)NCCC[N+](C)(C)C)c4cc(O)cc(O)c4-c4cc3ccc4O)[C@H](O)c3ccc(c(Cl)c3)Oc3cc2cc(c3OC2OC(CO)C(O)[C@H](O)[C@@H]2O[C@H]2CC(C)(NCc3ccc(-c4ccc(Cl)cc4)cc3)[C@H](O)[C@H](C)O2)Oc2ccc(cc2Cl)[C@H]1O (stereo partly drawn)", "test system": "mouse, plasma", "setting": "intravenous, 10 mg/kg", "Cmax": "14100 ng/mL"}
{"Structure (SMILES)": "COc1ncccc1-c1cnn2ccc(N3CCN(C(=O)OC(C)C)CC3)nc12", "test system": "mouse, plasma", "setting": "oral, 10 mg/kg", "Cmax": "5200 nM"}
{"Structure (SMILES)": "NCC(=O)Nc1ccc(-n2nc(C(F)(F)F)cc2-c2ccc3c(ccc4ccccc43)c2)cc1", "test system": "mouse, plasma", "setting": "oral, 80 mg/kg, single dose", "Cmax": "2080 ng/mL"}
{"Structure (SMILES)": "COc1ccc2[nH]cc(CCNc3nccc(Nc4cccc5c4ccn5C)n3)c2c1", "test system": "mouse, plasma", "setting": "oral, 28.6 mg/kg", "Cmax": "406 ng/mL"}
{"Structure (SMILES)": "C[C@]12CC[C@H](n3ccnc3)CC1=CC[C@@H]1[C@@H]2CC[C@]2(C)C(n3cnc4ccccc43)=CC[C@@H]12.Cl", "test system": "male CD-1 mouse, plasma", "setting": "oral, 10 mg/kg", "Cmax": "1270 ng/mL"}
{"Structure (SMILES)": "CN1CCCCC1Cn1cc(C(=O)c2cc([N+](=O)[O-])ccc2I)c2ccccc21 (racemic)", "test system": "mouse, plasma", "setting": "oral, 25 mg/kg", "Cmax": "800 ng/mL"}
{"Structure (SMILES)": "CCCCCCCC(=O)N[C@@H](CCCCN)C(=O)N[C@@H](CCCCN)C(=O)N[C@@H](C)C(=O)N[C@@H](CC(C)C)C(=O)N[C@@H](CCCCN)C(=O)N[C@@H](CC(C)C)C(=O)N[C@@H](C)C(=O)N[C@@H](CCCCN)C(=O)N[C@@H](CCCCN)C(=O)N1CCC[C@H]1C(=O)N[C@@H](CC(C)C)C(=O)N[C@@H](CCCCN)C(=O)N[C@@H](CC(C)C)C(=O)N[C@@H](CC(C)C)C(=O)N[C@@H](CCCCN)C(N)=O", "test system": "female CD-1 mouse, blood", "setting": "intravenous, 1 mg/kg, single dose", "Cmax": "441 ng/mL"}
